{"source": "paper PMC12618661", "about": "(NPJ Science of Food, 2025)", "key": {"[1]": {"test": "Water solubility evaluation", "type": "physicochemical", "conditions": "deionized water", "outline": "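Compound was added to deionized water to supersaturation and stirred for 24 h at 25 °C. The mixture was centrifuged at 8000 × g, 25 °C, for 20 min. The supernatant was freeze-dried and the residue weighed.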"}, "[2]": {"test_system": "HFD-fed C57BL/6 N mice", "test": "Serum analysis of HFD-fed mice", "type": "in vivo, mouse", "conditions": "0.2 g/L in drinking water, 16 weeks", "outline": "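After 16 weeks of 60% kcal-fat HFD with test compound at 0.2 g/L in drinking water or plain water, mice were euthanised with CO2. Blood was taken by cardiac puncture. An automated chemistry analyser measured serum cholesterol, TG, ALT, AST and glucose (n = 5 per group). Data are mean ± SEM with one-way ANOVA and Dunnett's or Tukey's test.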"}, "[3]": {"test_system": "mammalian mucosal α-glucosidase (rat intestinal acetone powder, RIAP)", "test": "Glucose generation rate", "type": "in vitro ADME", "conditions": "5 mg/mL substrate, RIAP-derived α-glucosidase, 2 h", "outline": "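Rat intestinal acetone powder (0.5 g) was extracted in 10 mL 100 mM sodium phosphate (pH 6.2) at 4 °C for 24 h and centrifuged. The supernatant was freeze-dried and re-dissolved in 10 mL of the same buffer as α-glucosidase. Test compound at 5 mg/mL was incubated with the enzyme. Aliquots were taken at 0, 10, 20, 30, 60 and 120 min, heat-inactivated for 10 min, and glucose was measured with a glucose assay kit.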"}, "[4]": {"conditions": "vs sucrose; stated without own test, ref not given; cited from earlier work"}, "[5]": {"conditions": "TGA; cited from earlier work"}, "[6]": {"test": "Thermogravimetric analysis", "type": "physicochemical", "conditions": "TGA"}, "[7]": {"test_system": "rats", "conditions": "cited from earlier work"}, "[8]": {"test": "Static in vitro digestion simulation", "type": "in vitro ADME, human", "conditions": "oral, gastric and intestinal phases, 37 °C", "outline": "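Static digestion of 50 mg test compound ran at 37 °C with stirring. Oral phase: saliva pH 7.0 (1.5 mM CaCl₂, 75 U/mL amylase), sampled at 5 min. Samples were heat-stopped (100 °C, 5 min), centrifuged and filtered, and glucose was measured by kit.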"}, "[9]": {"test_system": "HFD-fed C57BL/6 N mice", "test": "Immunoblot of tissue lysates from HFD-fed mice", "type": "in vivo, mouse", "conditions": "0.2 g/L in drinking water, 16 weeks", "outline": "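Mice were on a 16-week 60% kcal-fat HFD with test compound at 0.2 g/L in drinking water or plain water. Liver, gWAT and BAT lysates came from median-body-weight mice. Equal protein was run on SDS-PAGE, transferred to nitrocellulose and blocked in 5% skim milk. Primary antibodies (ACC, FAS, UCP1, p-PLIN, HSP90) ran overnight at 4 °C, then secondary 2–3 h at room temperature. Detection was by ECL with band densitometry, n = 4 per group.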"}, "[10]": {"test": "pH stability in Britton–Robinson buffer", "type": "physicochemical", "outline": "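Compound was dissolved at 0.05% (w/v) in Britton–Robinson buffer over pH 1.4–10. The amount remaining was quantified by HPLC.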"}, "[11]": {"test": "Storage stability in aqueous solution", "type": "physicochemical", "conditions": "1 month, 25 °C", "outline": "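Aqueous solutions of 1–2% (w/v) were held at 25 °C for up to 1 month. Compound remaining in the supernatant at 0, 7, 15 and 30 days was quantified by HPLC.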"}, "[12]": {"test_system": "HFD-fed C57BL/6 N mice", "test": "HFD-induced obesity in mice: body weight, intake, tissue weight, histology", "type": "in vivo, mouse", "conditions": "0.2 g/L in drinking water, 16 weeks", "outline": "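Eight-week-old C57BL/6N mice were kept on a 60% kcal-fat HFD for 16 weeks with test compound at 0.2 g/L in drinking water ad libitum, or plain water. Estimated intake was about 0.675 mg/mouse/day. Body weight was taken weekly and food/water every other day (n = 10). Median-weight mice gave formalin-fixed paraffin sections (gWAT 7 μm, liver 5 μm), H&E stained (n = 5). Adipocyte size came from about 3,000 cells, four images per mouse. Data are mean ± SEM.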"}}}
{"molecule": "rebaudioside A [Reb A]", "values": [{"measurement": "Water solubility", "setting": "[1]; stirred 24 h at 25 °C", "value": "5.10 ± 2.93", "unit": "mg/mL"}, {"measurement": "Serum TG", "setting": "[2]", "value": "remained unchanged"}, {"measurement": "Serum cholesterol", "setting": "[2]", "value": "remained unchanged"}, {"measurement": "Glucose released", "setting": "[3]", "value": "almost no glucose release"}, {"measurement": "Sweetness relative to sucrose", "setting": "[4]", "value": 250, "unit": "times"}, {"measurement": "Second-stage mass loss temperature previously reported", "setting": "[5]", "value": 284.71, "unit": "°C"}, {"measurement": "Temperature at which second-stage mass loss commenced", "setting": "[6]", "value": "280–290 °C"}, {"measurement": "Initial mass retained at 597 °C", "setting": "[6]; 597 °C", "value": "9.92 ± 0.45", "unit": "%"}, {"measurement": "Initial mass retained, second-stage mass loss", "setting": "[6]; stage commencing at approximately 280–290 °C", "value": "19.89 ± 1.67", "unit": "%"}, {"measurement": "No-observed-adverse-effect level (NOAEL)", "setting": "[7]", "value": 4100, "unit": "mg/kg/day"}, {"measurement": "Hydrolysis in in vitro simulated digestion", "setting": "[8]", "value": 2, "unit": "%"}, {"measurement": "ACC protein expression in liver", "setting": "[9]", "value": "increased"}, {"measurement": "p-PLIN protein level in gWAT", "setting": "[9]; vs control", "value": "substantially decreased"}, {"measurement": "Initial concentration retained at pH 1.4", "setting": "[10]; pH 1.4, 0.05% (w/v) in Britton–Robinson buffer", "value": "25.26 ± 3.19", "unit": "%"}, {"measurement": "Initial concentration retained at pH 2", "setting": "[10]; pH 2, 0.05% (w/v) in Britton–Robinson buffer", "value": "82.67 ± 2.39", "unit": "%"}, {"measurement": "Initial concentration retained at pH 10", "setting": "[10]; pH 10, 0.05% (w/v) in Britton–Robinson buffer", "value": "84.56 ± 1.68", "unit": "%"}, {"measurement": "Initial concentration remaining after storage, 1% (w/v) aqueous solution", "setting": "[11]; 1% (w/v)", "value": "52.61 ± 1.69", "unit": "%"}, {"measurement": "Initial concentration remaining after storage, 2% (w/v) aqueous solution", "setting": "[11]; 2% (w/v)", "value": "32.14 ± 3.78", "unit": "%"}, {"measurement": "Crown-like structure (CLS) in gWAT, inflammatory indicator", "setting": "[12]", "value": "significantly increased"}, {"measurement": "Number of large adipocytes in gWAT", "setting": "[12]", "value": "remained unchanged"}, {"measurement": "Water intake and food consumption", "setting": "[12]", "value": "comparable across the groups"}, {"measurement": "gWAT weight", "setting": "[12]", "value": "did not increase"}, {"measurement": "Body weight", "setting": "[12]; vs control", "value": "no effect"}]}
{"molecule": "C=C1C[C@@]23CC[C@H]4[C@@](C)(CCC[C@@]4(C)C(=O)O[C@@H]4O[C@H](CO)[C@@H](O)[C@H](O)[C@H]4O)[C@@H]2CC[C@]1(O[C@@H]1O[C@H](CO)[C@@H](O)[C@H](O)[C@H]1O[C@@H]1O[C@H](CO)[C@@H](O)[C@H](O)[C@H]1O)C3", "note": "[ST, stevioside]", "values": [{"measurement": "solubility at 24 h", "setting": "[1]", "value": "11 ± 3.11", "unit": "mg/mL"}, {"measurement": "Glucose released", "setting": "[3]", "value": "almost no glucose release"}, {"measurement": "Sweetness relative to sucrose", "setting": "[4]", "value": 250, "unit": "times"}, {"measurement": "Hydrolysis in in vitro simulated digestion", "setting": "[8]", "value": 2, "unit": "%"}]}
